Assay outcomes as filed in PubChem.
Cav32 inh: inhibitors of human Cav3.2 T-type calcium channel; Cav3.2-expressing cells, Fluo-4 calcium fluorescence FDSS; stronger effect = lower value; B-score at 10 µM; actives 4% (n = 100,000);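 active = single-dose well whose peak fluorescence ratio is a statistical outlier from its plate by either plate-standardised score or position-corrected B-score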
CYP2C9 inh: blocks human cytochrome P450 2C9. P11712. CYP2C9 Supersomes, luciferin-H conversion, luminescence. inhibition, % at 5 µM. actives 20% (n = 96,000);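 active = blocking of liver enzyme CYP2C9 beyond about 50% at 5 µM, limit read from the data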
CYP2C19 act: cytochrome P450 2C19 (human) activation; P33261; recombinant CYP2C19, luciferin-H EGE luminescence; stronger effect = higher value; 0 = fully inhibited enzyme, 1 = untreated enzyme; activation factor at 5 µM; 96,000 tested, under 10 active;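 active = activation factor of at least 2 at 5 µM in the primary screen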;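 also: 0 = wells with 2.5 mM tranylcypromine and 1 = vehicle-only wells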
CYP2C19 inh: human CYP2C19 inhibition | actives 21% (n = 96,000) | P33261 | CYP2C19 Supersomes, luciferin-H EGE luminescence, 30 min | AID 778 | inhibition, % at 5 µM;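 active = CYP2C19 inhibition above a set limit at 5 µM in the primary screen, cut at about 50% in these data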;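 also: plate controls were negative control wells for no effect and 2.5 mM tranylcypromine positive control for full effect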
Rev-RRE block: inhibitors of HIV-1 Rev-RRE RNA interaction; P05866; inhibition, % at 8 µM; Rev peptide-RRE RNA binding, FRET; actives 0.79% (n = 97,000); AID 704;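 active = inhibition above the screen-wide mean plus 3 SD, cut at about 35% in these data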;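 also: 0% = median DMSO wells and 100% = median Neomycin B control wells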
Target sequence (P05866 whole entry, looked up): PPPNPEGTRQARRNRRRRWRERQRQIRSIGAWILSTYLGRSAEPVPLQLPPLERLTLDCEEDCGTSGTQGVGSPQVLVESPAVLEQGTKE
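Probe or stimulus: fluorescein-Rev peptide as binding partner; assay system: Cy5-tagged RRE RNA duplex with fluorescein-tagged Rev peptide; timing: 5 min compound–RNA preincubation, then 15 min with peptide, 25 °C; medium: HEPES pH 7.5 buffer with KCl, MgCl2, NaCl and EDTA; signal: fluorescein-to-Cy5 FRET, 480 nm excitation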
CYP2C9 activ: increases human cytochrome P450 2C9 activity; P11712; recombinant CYP2C9, luciferin-H conversion, luminescence; stronger effect = higher value; factor 1 = untreated enzyme, 0 = blocked; activation factor at 5 µM; actives 1.4% (n = 96,000); AID 1024;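 active = activation factor of 2 or more for CYP2C9 at a 5 µM dose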;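 also: 0 = sulfaphenazole-blocked wells and 1 = vehicle-only wells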
Active calls of the source: *. Only a sample is shown.

Results for O=C(CSc1ccc2nnc(-c3ccccn3)n2n1)N1CCN(c2ccccc2)CC1 ?
Cav32 inh: 0.11; CYP2C9 inh: -1; CYP2C19 act: 0.6; CYP2C19 inh: 38; Rev-RRE block: 3; CYP2C9 activ: 1

What do the screens show for `CC1CCN(C(=O)CSc2nncn2-c2ccccn2)CC1`?
Cav32 inh: 0.19; CYP2C9 inh: -25; CYP2C19 act: 1.1; CYP2C19 inh: -6; Rev-RRE block: 7; CYP2C9 activ: 1.2

How did Oc1ccccc1-c1cc(C(F)(F)C(F)F)nc(-c2ccccc2)n1 do in these assays?
Cav32 inh: -0.49; CYP2C9 inh: 5; CYP2C19 act: 1; CYP2C19 inh: 3; Rev-RRE block: 10; CYP2C9 activ: 1

How did COc1ccccc1N(CN1CCCC1=O)C(=O)c1c(F)cccc1F do in these assays?
Cav32 inh: 0.36; CYP2C9 inh: 76*; CYP2C19 act: 0.7; CYP2C19 inh: 28; Rev-RRE block: 6; CYP2C9 activ: 0.2

Results for CC(C)(CNC(=O)c1cccs1)CNC(=O)c1cccs1 ?
Cav32 inh: -0.44; CYP2C9 inh: 86*; CYP2C19 act: 0.4; CYP2C19 inh: 58*; Rev-RRE block: -1; CYP2C9 activ: 0.1

What do the screens show for `Cc1cc(C)nc(NC2=NCC(=O)N2c2ccc3c(c2)OCCO3)n1`?
Cav32 inh: -1.1; CYP2C9 inh: -1; CYP2C19 act: 0.9; CYP2C19 inh: 7; Rev-RRE block: 0; CYP2C9 activ: 1

What do the screens show for `CCc1ccc(NC(=O)C(=O)NCCN2CCN(C(=O)c3ccco3)CC2)cc1`?
Cav32 inh: 1.6; Rev-RRE block: 3

Results for Clc1ccccc1-c1nc(-c2cccnc2)no1 ?
Cav32 inh: -0.44; CYP2C9 inh: 13; CYP2C19 act: 0.6; CYP2C19 inh: 36; Rev-RRE block: 6; CYP2C9 activ: 0.9

How did CC(=O)c1cccc(NS(=O)(=O)c2c(C)noc2C)c1 do in these assays?
CYP2C9 inh: 41; CYP2C19 act: 0.6; CYP2C19 inh: 38; Rev-RRE block: 4; CYP2C9 activ: 0.6

Results for Cc1c(CN2CCN(c3cccc(C(F)(F)F)c3)CC2)c(=O)n(-c2ccccc2)n1C ?
Cav32 inh: 1.2; CYP2C9 inh: 9; CYP2C19 act: 0.5; CYP2C19 inh: 49; Rev-RRE block: 5; CYP2C9 activ: 0.9

Results for CN(Cc1ccccc1)c1nc2c(c(=O)n(C)c(=O)n2C)n1CCCc1ccccc1 ?
Cav32 inh: -6.3*; CYP2C9 inh: 97*; CYP2C19 act: 0.1; CYP2C19 inh: 88*; Rev-RRE block: -1; CYP2C9 activ: 0

What do the screens show for `CCc1nnc(NC(=O)CC(CN(C)S(=O)(=O)c2ccccc2)c2ccccc2)s1` (configuration not stated)?
Cav32 inh: -6.9*; CYP2C9 inh: 44; CYP2C19 act: 0.8; CYP2C19 inh: 24; Rev-RRE block: 10; CYP2C9 activ: 0.6

How did CCOc1ccc(NC(=O)C23CC4CC(C2)CC(c2ccccc2)(C4)C3)cc1 do in these assays?
Cav32 inh: -1.9*; CYP2C9 inh: 23; CYP2C19 act: 0.6; CYP2C19 inh: 38; Rev-RRE block: 11; CYP2C9 activ: 0.8

Results for Cc1cccc(NC(=S)NNC(=O)c2csc(C(C)C)c2)c1 ?
Cav32 inh: -5.5*; Rev-RRE block: 0

Results for CCCCN1C(=S)NC[C@@H]1Cc1ccc(O)cc1 ?
Cav32 inh: 0.97

Results for CCCCCCCCN1[C@@H](CC(=O)O)c2ccc(C(F)(F)F)cc2S1(=O)=O ?
Cav32 inh: -1.2

What do the screens show for `Cn1c(SCC(=O)Nc2nccs2)nnc1-c1ccc(S(=O)(=O)N2CCCC2)cc1`?
Cav32 inh: 2.1; CYP2C9 inh: 6; CYP2C19 act: 0.9; CYP2C19 inh: 10; Rev-RRE block: 3; CYP2C9 activ: 0.9

How did CCc1ccc(NC(=O)c2ccnc(C(C)(C)C)c2)cc1 do in these assays?
Cav32 inh: 0.84; CYP2C9 inh: 22; CYP2C19 act: 0.9; CYP2C19 inh: 8; Rev-RRE block: -1; CYP2C9 activ: 0.8
